# Only some compounds are listed: those with a hit (about 12% of all), similar ones and a draw of the others.
# PKD1 kinase inh – PKD1 (human) kinase inhibition; AID 797; actives 0.056% (n = 200,000); PKD1 kinase fluorescence polarization assay; inhibition, % (test concentration not listed)
# Arbovirus anti – arbovirus infection inhibition; arbovirus infection cell-based antiviral screen; actives 0.37% (n = 200,000); inhibition, % at 10 µM; in the data active means inhibition above about 30%
# CHOP inhibitor – blocks CHOP induction under ER stress; CHO-K1 CHOP-promoter luciferase, tunicamycin-induced, 15-18 h; inhibition, % at 10 µM; actives 3.8% (n = 220,000);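 active means compounds that reduced the stress-induced luciferase reporter signal by more than about 70% of percent inhibition, limit read from the data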;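 further: 0% = tunicamycin plus vehicle and 100% = wells without tunicamycin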
# L major viab – inhibitors of Leishmania major promastigote growth. actives 9% (n = 200,000). inhibition, % at 10 µM. Leishmania major promastigotes, resazurin fluorescence viability;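 further: promastigotes grown with compound for 44 hours at 28 °C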
# Wee1 degr inh – blocks degradation of human Wee1 kinase; P30291; HeLa Luc-Wee1K328M stability, luciferase luminescence; 100% = proteasome inhibitor MG132 effect; reporter increase, % at 5 µM; actives 1.2% (n = 220,000); AID 1321;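 active means activation above the mean of all tested compounds plus 3 SD, set per screening run, cut at about 8.8% in these data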;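 further: cells exposed to compound for 20 h before luminescence read; 0% = DMSO alone and 100% = MG132 at 30 µM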
# Rad51 HR inh – blocks human Rad51 in homologous recombination. AID 1385. actives 0.085% (n = 200,000). Q06609. inhibition, % at 10 µM. hRad51 DNA strand exchange, fluorescence dequenching;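 active means inhibition above 40% at the single screening dose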;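 further: 0% = DMSO control wells and 100% = blanks with heterologous ssDNA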
#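 System: human Rad51 nucleoprotein filaments preassembled on unlabelled ssDNA. Reagent: labelled 47-mer dsDNA for strand exchange. Schedule: 30-min compound preincubation and 15-min exchange, both room temperature. Measured by: FRET fluorescence dequenching, excitation 485 nm, emission 520 nm. Read-out: Fluorescence-based percent inhibition, control- and blank-normalised. Benchmarks: plate controls and plate blanks.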
# The depositor's hits bear a star; / = no result shown. Unless noted, no stated cut-off is given here; in the data, active means inhibition above about 50%; inactive means the rest.
SMILES,PKD1 kinase inh,Arbovirus anti,CHOP inhibitor,L major viab,Wee1 degr inh,Rad51 HR inh
Cc1c(Cl)c([N+](=O)[O-])nn1CC(=O)NC12CC3CC(CC(C3)C1)C2,-5,-8,37,5,1,5
COc1ccccc1OCCCOc1c(Cl)cc(C)cc1Cl,-2,-1,38,-3,0,/
CN(C)CCNC(=O)/C(=C/c1ccc(-c2ccc(Cl)cc2)o1)NC(=O)c1ccccc1,2,-45,6,100*,-1,10
Cc1cc(C)cc(OCC(=O)N/N=C/c2ccc([N+](=O)[O-])o2)c1,12,-10,-90,96*,0,/
CCOc1ccc(C(=O)N/N=C/c2cccc3cccnc23)cc1,-12,-22,28,98*,1,20
C/C(=N\Nc1ccccn1)c1ccc2c(c1)OCO2,-3,7,-11,24,-2,-5
CC(C)(C)c1cc(C(=O)NCCN2CCCC2)cc(C(C)(C)C)c1,-3,4,33,19,3,/
CC(=O)O[C@@H]1[C@@]2(C)O[C@H]2CC[C@]23O[C@H]2[C@H](OC3=O)C2=C(C)C(=O)O[C@@]21O,2,4,11,-5,-1,-3
CCCCn1c(SCC(=O)N2CCN(c3ccccc3)CC2)nc2ccsc2c1=O,3,34*,31,11,1,8
Cc1ccc(Nc2nc(N)c([N+](=O)[O-])c(N3CCOCC3)n2)cc1C,3,51*,13,10,0,-1
CC1=C(CC/C(C)=N/NC(N)=S)C(C)(C)CCC1,-1,-27,29,100*,0,-3
COc1cc(Br)cc(CNc2ccc(F)c([N+](=O)[O-])c2)c1O,-3,-10,-12,5,1,1
Nc1c(C(=O)NCCN2CCOCC2)c2nc3ccccc3nc2n1-c1ccccc1,-7,1,19,13,-3,-2
O=C(NN1CCCCC1)c1ccc(COc2ccc(Cl)cc2)cc1,-6,-4,29,-2,-1,-20
Cc1ccccc1-n1nc(C(=O)c2cccs2)cc(-c2nc3ccccc3[nH]2)c1=N,1,-1,-66,98*,-2,-3
CN(C)NC(=O)c1ccc([N+](=O)[O-])s1,/,/,-3,/,-1,0
CC(C)S(=O)(=O)c1nsc2nc(=O)c(/C=C3\C=Nc4ccccc43)c(N)n12,-12,37*,5,-6,3,-4
CC(=O)c1sc2nc(-c3cccs3)ccc2c1N,-7,0,-19,-8,2,-8
Oc1c(C=Nc2cccc3cccnc23)sc2ccccc12,-38,-22,-48,99*,-2,-10
O=C(NC1CCCCC1)C(c1cccnc1)N(C(=O)CCl)c1ccc(F)cc1 (stereo unspecified),-11,-8,88*,78*,-2,1
CN=C1c2cc3cc(OC)ccc3n2CCN1Cc1ccccc1,6,-16,24,23,2,/
Cc1coc2c1C(=O)C(=O)c1c-2ccc2c1CCCC2(C)C,10,0,16,98*,4,5
CSc1ccccc1NC(=O)CN(Cc1ccc(Cl)cc1)S(C)(=O)=O,-1,5,77*,34,1,-4
O=C(N/N=C/c1ccc(-c2ccccc2[N+](=O)[O-])o1)c1cccnc1,0,-2,7,95*,1,-12
CCC(C)c1ccccc1OCCCCN1CCCC1 (stereo unspecified),-7,-8,33,99*,-2,0
SMILES,PKD1 kinase inh,Arbovirus anti,CHOP inhibitor,L major viab,Wee1 degr inh,Rad51 HR inh
FC(F)(F)c1cccc(Nc2cc(-c3ccccc3)nc3ncnn23)c1,/,/,21,/,2,10
NC(=O)CCS(=O)(=O)c1ccc(Cl)cc1,-12,-9,-18,-6,10*,6
O=C(CCl)N=c1sccn1Cc1cccc2ccccc12,3,31*,-191,27,-3,-8
CCCC(C)NC(=O)COc1ccc(Sc2ccc(OCC(=O)NC(C)CCC)cc2)cc1 (stereo unspecified),1,-4,57,1,4,/
Cc1ccc(C(O)(C(=O)NNc2ccc3ccccc3n2)c2ccc(C)cc2)cc1,-5,-17,42,38,-2,-1
C[C@H]1C=C(C(=O)NC2CC2)O[C@@H](OCc2ccc(CO)cc2)C1,/,/,-8,/,/,6
CCn1c2c(c3cc(OCC(C)C)ccc31)CCCC2=O,12,-1,-9,-4,-1,0
CCSc1nnnn1-c1ccccc1,-10,4,1,-4,0,-4
